# Assay results as given in publication PMC11974842 (bioRxiv, 2025).
# T1: ScNar1 (Saccharomyces cerevisiae, UniProt P23503 1-491)
# T1 sequence: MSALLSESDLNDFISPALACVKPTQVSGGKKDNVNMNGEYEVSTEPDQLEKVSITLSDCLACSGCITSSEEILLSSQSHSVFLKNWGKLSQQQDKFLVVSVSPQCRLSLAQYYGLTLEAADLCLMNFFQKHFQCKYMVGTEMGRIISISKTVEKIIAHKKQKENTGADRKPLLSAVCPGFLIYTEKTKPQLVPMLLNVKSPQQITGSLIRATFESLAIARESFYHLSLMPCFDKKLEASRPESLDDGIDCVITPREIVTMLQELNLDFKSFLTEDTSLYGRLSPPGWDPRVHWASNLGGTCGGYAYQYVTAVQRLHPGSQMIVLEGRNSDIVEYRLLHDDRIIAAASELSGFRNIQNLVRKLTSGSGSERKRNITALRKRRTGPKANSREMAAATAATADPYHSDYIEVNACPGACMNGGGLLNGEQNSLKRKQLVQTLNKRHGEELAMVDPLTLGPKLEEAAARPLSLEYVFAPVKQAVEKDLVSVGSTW
# B1: ScCia1, strep-tagged bait (natural protein)
# chain: MASINLIKSLKLYKEKIWSFDFSQGILATGSTDRKIKLVSVKYDDFTLIDVLDETAHKKAIRSVAWRPHTSLLAAGSFDSTVSIWAKEESADRTFEMDLLAIIEGHENEVKGVAWSNDGYYLATCSRDKSVWIWETDESGEEYECISVLQEHSQDVKHVIWHPSEALLASSSYDDTVRIWKDYDDDWECVAVLNGHEGTVWSSDFDKTEGVFRLCSGSDDSTVRVWKYMGDDEDDQQEWVCEAILPDVHKRQVYNVAWGFNGLIASVGADGVLAVYEEVDGEWKVFAKRALCHGVYEINVVKWLELNGKTILATGGDDGIVNFWSLEKAA
# Assays:
# [1] = molecular target: ScCia2 (Saccharomyces cerevisiae); experiment: MST
# [2] = molecular target: FITC-4mer probe (last 4 residues of ScLeu1) (Saccharomyces cerevisiae) (UniProt P07264); experiment: fluorescence polarisation
# ScCia1-Cia2 = experiment: Affinity copurification with ScCia1-Cia2; assay type: binding, Saccharomyces cerevisiae; conditions: streptactin eluate, SDS-PAGE / western blot
# In short: (§1)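 Nar1 is the prey. Strep-tagged bait is either single CTC subunits (Cia1 alone) or combinations (Cia1-Cia2, or full Cia1-Cia2-Met18 complex). Eluates are analysed by SDS-PAGE and western blot for copurifying Nar1. Uncropped gels, including input samples and controls, accompany the analysis.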
# ScCia1 = experiment: Affinity copurification with ScCia1; assay type: binding, Saccharomyces cerevisiae; conditions: streptactin eluate, SDS-PAGE / western blot
# In short: as §1
# [3] = system: ScCTC (Cia1, Cia2, Met18); experiment: Affinity copurification with ScCTC; assay type: binding, Saccharomyces cerevisiae; conditions: streptactin eluate, strep-tagged Cia2 bait, SDS-PAGE / western blot
# In short: as §1
# ScCTC-Leu1 complex = experiment: Competition of Nar1 with Leu1 for the CTC; assay type: binding, Saccharomyces cerevisiae; conditions: Nar1 0.25-1.0 molar equivalents relative to Leu1; streptactin eluate, SDS-PAGE
# [4] = molecular target: B1; experiment: pull-down
# ScNar1 = molecular target: T1, ScNar1; experiment: pull-down
# full-length Nar1 = experiment: Affinity copurification of CTC with ScCia1 variants and full-length Nar1; assay type: binding, Saccharomyces cerevisiae; conditions: ScCia1 variants incorporated into the CTC
# SPCNar1 = experiment: Affinity copurification of ScCia1 variants with SPCNar1; assay type: binding, Saccharomyces cerevisiae; conditions: ScCia1 variants with Met18 and strep-tagged Cia2 bait, western blot
molecule,measurement,setting,value
ScCia1 Y254A (from UniProt Q05583 1-330) (natural protein),fold increase in KD against wild-type Cia1,[1],> 10 fold
HsCia1-Cia2a complex (from UniProt O76071 1-339; Q9H5X1 1-160),Kd,[2],48 µM
ScCia1-Cia2 complex (from UniProt Q05583 1-330),Kd,[2],86 µM
CtCia1-Cia2 complex,Kd,[2],25 µM
Nar1: full-length S. cerevisiae Nar1 with N-terminal His6-SUMO tag (protein) MSALLSESDLNDFISPALACVKPTQVSGGKKDNVNMNGEYEVSTEPDQLEKVSITLSDCLACSGCITSSEEILLSSQSHSVFLKNWGKLSQQQDKFLVVSVSPQCRLSLAQYYGLTLEAADLCLMNFFQKHFQCKYMVGTEMGRIISISKTVEKIIAHKKQKENTGADRKPLLSAVCPGFLIYTEKTKPQLVPMLLNVKSPQQITGSLIRATFESLAIARESFYHLSLMPCFDKKLEASRPESLDDGIDCVITPREIVTMLQELNLDFKSFLTEDTSLYGRLSPPGWDPRVHWASNLGGTCGGYAYQYVTAVQRLHPGSQMIVLEGRNSDIVEYRLLHDDRIIAAASELSGFRNIQNLVRKLTSGSGSERKRNITALRKRRTGPKANSREMAAATAATADPYHSDYIEVNACPGACMNGGGLLNGEQNSLKRKQLVQTLNKRHGEELAMVDPLTLGPKLEEAAARPLSLEYVFAPVKQAVEKDLVSVGSTW,copurification with Cia1-Cia2,ScCia1-Cia2,"Nar1 eluting with Cia1, Cia1-Cia2, and the full CTC"
same,copurification with Cia1,ScCia1,"Nar1 eluting with Cia1, Cia1-Cia2, and the full CTC"
same,copurification with the CTC,[3],"Nar1 eluting with Cia1, Cia1-Cia2, and the full CTC"
same,competition with Leu1 for binding to the CTC,ScCTC-Leu1 complex,the interaction of Nar1 and Leu1 with the CTC is mutually exclusive
Nar1 TCR-peptide variant: ScNar1 with C-terminal Trp substituted with Ala (protein) MSALLSESDLNDFISPALACVKPTQVSGGKKDNVNMNGEYEVSTEPDQLEKVSITLSDCLACSGCITSSEEILLSSQSHSVFLKNWGKLSQQQDKFLVVSVSPQCRLSLAQYYGLTLEAADLCLMNFFQKHFQCKYMVGTEMGRIISISKTVEKIIAHKKQKENTGADRKPLLSAVCPGFLIYTEKTKPQLVPMLLNVKSPQQITGSLIRATFESLAIARESFYHLSLMPCFDKKLEASRPESLDDGIDCVITPREIVTMLQELNLDFKSFLTEDTSLYGRLSPPGWDPRVHWASNLGGTCGGYAYQYVTAVQRLHPGSQMIVLEGRNSDIVEYRLLHDDRIIAAASELSGFRNIQNLVRKLTSGSGSERKRNITALRKRRTGPKANSREMAAATAATADPYHSDYIEVNACPGACMNGGGLLNGEQNSLKRKQLVQTLNKRHGEELAMVDPLTLGPKLEEAAARPLSLEYVFAPVKQAVEKDLVSVGSTA,copurification with the CTC,[3],less Nar1 TCR-peptide variant was found in the eluate
KDLVSVGSTW (domain or fragment) [SPCNar1 (SUMO peptide carrier with Nar1 residues 482-491)],binding result,[4],binds
B1,binding result,ScNar1,binds
"R127E (protein, UniProt Q05583 1-330, looked up, variant R127E) Cytosolic iron-sulfur protein …: MASINLIKSLKLYKEKIWSFDFSQGILATGSTDRKIKLVSVKYDDFTLIDVLDETAHKKAIRSVAWRPHTSLLAAGSFDSTVSIWAKEESADRTFEMDLLAIIEGHENEVKGVAWSNDGYYLATCSEDKSVWIWETDESGEEYECISVLQEHSQDVKHVIWHPSEALLASSSYDDTVRIWKDYDDDWECVAVLNGHEGTVWSSDFDKTEGVFRLCSGSDDSTVRVWKYMGDDEDDQQEWVCEAILPDVHKRQVYNVAWGFNGLIASVGADGVLAVYEEVDGEWKVFAKRALCHGVYEINVVKWLELNGKTILATGGDDGIVNFWSLEKAA",interaction with full-length Nar1,full-length Nar1,"none of the Cia1 variants tested, including the charge swapped R127E variant, completely blocked interaction"
"R127ACia1: ScCia1 variant (protein, left off: His6, N-terminal, state not stated) MASINLIKSLKLYKEKIWSFDFSQGILATGSTDRKIKLVSVKYDDFTLIDVLDETAHKKAIRSVAWRPHTSLLAAGSFDSTVSIWAKEESADRTFEMDLLAIIEGHENEVKGVAWSNDGYYLATCSADKSVWIWETDESGEEYECISVLQEHSQDVKHVIWHPSEALLASSSYDDTVRIWKDYDDDWECVAVLNGHEGTVWSSDFDKTEGVFRLCSGSDDSTVRVWKYMGDDEDDQQEWVCEAILPDVHKRQVYNVAWGFNGLIASVGADGVLAVYEEVDGEWKVFAKRALCHGVYEINVVKWLELNGKTILATGGDDGIVNFWSLEKAA",interaction with SPCNar1,SPCNar1,diminished the amount
Leu1: S. cerevisiae Leu1 with N-terminal His6-TEV tag (protein) MVYTPSKGPRTLYDKVFDAHVVHQDENGSFLLYIDRHLVHEVTSPQAFEGLENAGRKVRRVDCTLATVDHNIPTESRKNFKSLDTFIKQTDSRLQVKTLENNVKQFGVPYFGMSDARQGIVHTIGPEEGFTLPGTTVVCGDSHTSTHGAFGSLAFGIGTSEVEHVLATQTIIQAKSKNMRITVNGKLSPGITSKDLILYIIGLIGTAGGTGCVIEFAGEAIEALSMEARMSMCNMAIEAGARAGMIKPDETTFQYTKGRPLAPKGAEWEKAVAYWKTLKTDEGAKFDHEINIEAVDVIPTITWGTSPQDALPITGSVPDPKNVTDPIKKSGMERALAYMGLEPNTPLKSIKVDKVFIGSCTNGRIEDLRSAAAVVRGQKLASNIKLAMVVPGSGLVKKQAEAEGLDKIFQEAGFEWREAGCSICLGMNPDILDAYERCASTSNRNFEGRQGALSRTHLMSPAMAAAAGIAGHFVDIREFEYKDQDQSSPKVEVTSEDEKELESAAYDHAEPVQPEDAPQDIANDELKDIPVKSDDTPAKPSSSGMKPFLTLEGISAPLDKANVDTDAIIPKQFLKTIKRTGLKKGLFYEWRFRKDDQGKDQETDFVLNVEPWREAEILVVTGDNFGCGSSREHAPWALKDFGIKSIIAPSYGDIFYNNSFKNGLLPIRLDQQIIIDKLIPIANKGGKLCVDLPNQKILDSDGNVLVDHFEIEPFRKHCLVNGLDDIGITLQKEEYISRYEALRREKYSFLEGGSKLLKFDNVPKRKAVTTTFDKVHQDW,copurification with the CTC,[3],requires its C-terminal Trp to interact with the CTC in vitro
